Screening data deposited in PubChem by several laboratories.
T cruzi repl – T. cruzi replication inhibition | 1.4% of 300,000 active | T. cruzi beta-gal in NIH3T3, luminescence, 90 h | inhibition, % (concentration not given with the values);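 active means mean inhibition across valid replicates above about 55%, limit read from the data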;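 further: signal also drops with host cell toxicity which is not excluded here; 0% = plate median of DMSO wells and 100% = zero luminescence signal; higher percent means less beta-gal luminescence so fewer parasites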
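compound dosing = single 50 nL compound addition per well in DMSO | material = NIH/3T3 host cells with β-galactosidase reporter T. cruzi | input = 5,000 host fibroblasts per well | timing = ≥90 h infection period, 3 h prior cell attachment | read-out basis = percent inhibition of parasite-derived β-gal signal | detection = GalScreen β-gal luminescence, detergent lysis, 60 min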
Lmaj promast – Leishmania major promastigote growth inhibition. Leishmania major promastigotes, resazurin fluorescence viability. 9% of 200,000 active. inhibition, % at 10 µM; in the data active means inhibition above about 50%;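 further: promastigotes grown with compound for 44 hours at 28 °C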
HSF1 activator – increases HSF-1 driven luciferase reporter signal; NIH3T3-HGL HSF-1 luciferase reporter, MG132, 8 h; 100% = twice DMSO control signal; activation, % at 9 µM; 1.7% of 300,000 active; AID 504408;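 active means mean replicate activation of at least 50% with a set share of replicates each reaching 50%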;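 further: 0% = median of the neutral control wells and 100% = twice that signal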
Hsp70 act – Hsp70 transcriptional activation, primary screen. HeLa Hsp70 promoter luciferase reporter, luminescence; scaled: vehicle 0, proteasome-inhibitor control 100%. activation, % at 10 µM. 0.04% of 200,000 active. AID 1203;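 active means activation above the mean across all tested compounds plus 3 SD, cutoff set per campaign, cut at about 5.5% in these data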;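 further: 100% = MG132 at 30 µM as the positive control and 0% = DMSO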
HSF1 inhib – HSF1 inhibition; NIH3T3-HGL HSE-luciferase, MG132-induced, luminescence 8 h; hits give low values; activity change, negative = inhibition, % at 7.5 µM (by protocol); 0.77% of 300,000 active; AID 2098;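 active means more than half of replicate wells show activity change below -50%, luminescence cut by over half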;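 further: luciferase reports HSF-1 transcriptional activity via heat shock element; 0% = median of DMSO wells and -100% = zero luminescence signal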
* marks the source's active call; other numbers are inactive results. The sample as a whole holds a higher share of hits than the screen did.

For CN(C)c1nc(-c2ccccc2)c2cnn(Cc3ccccc3)c2n1 the results were T cruzi repl 30, Lmaj promast 63*, HSF1 activator -5, Hsp70 act 0 and HSF1 inhib 5.
For CCN(CCCNC(=O)CNC(=O)c1nn(-c2ccc(OC)cc2OC)c(=O)c2ccccc12)c1cccc(C)c1 the results were T cruzi repl 6, HSF1 activator 61* and HSF1 inhib 59.
For CCc1cc(CNC(=O)C2CCC(=O)N(CCc3ccc(OC)cc3)C2)on1 (stereo not given) the results were T cruzi repl -14, HSF1 activator 1 and HSF1 inhib -3.
For COc1cccc(Nc2nc(N)nc(CCl)n2)c1 the results were T cruzi repl 69*, HSF1 activator 32 and HSF1 inhib 13.
Screening CCOC(=O)c1cnc(-n2nc(C)cc2C)nc1NC returned T cruzi repl -8, Lmaj promast 1, HSF1 activator -3, Hsp70 act 0 and HSF1 inhib -2.
`COc1ccc(N2C(=O)C(CN3CCN(C)CC3)C2c2ccccc2)cc1` (stereo not given) gave T cruzi repl 3, Lmaj promast 95*, HSF1 activator 1, Hsp70 act 0 and HSF1 inhib -3.
For Cc1ccc(-c2nnn(CC(=O)N(c3ccccc3)C(C(=O)NCC3CCCO3)c3cccs3)n2)o1 (stereo not given) the results were T cruzi repl 23, Lmaj promast 3 and Hsp70 act 0.
CCCCOC(=O)C1=C(C)NC(=O)NC1c1ccc([N+](=O)[O-])s1 (stereo not given) was read as T cruzi repl 18, Lmaj promast 7, HSF1 activator 29, Hsp70 act 0 and HSF1 inhib 13.
O=C(NCCc1ccccc1)C1CCN(Cc2ccccc2F)CC1 was read as T cruzi repl -5, Lmaj promast 71*, HSF1 activator -11, Hsp70 act 0 and HSF1 inhib 0.
Cc1ccc2c(c1)[C@@H]1CN(C)CC[C@@H]1N2S(=O)(=O)c1ccc(F)cc1 was read as T cruzi repl -9, Lmaj promast 88*, HSF1 activator 1, Hsp70 act 0 and HSF1 inhib 0.
`CCCCOc1ccc(CSC2=NCCN2)cc1[N+](=O)[O-]` gave T cruzi repl 66*, Lmaj promast 95*, HSF1 activator 9, Hsp70 act 0 and HSF1 inhib -4.
O=C(Cn1nnc2ccccc2c1=O)N[C@H](C(=O)O)c1ccccc1 was read as T cruzi repl -3, HSF1 activator -4 and HSF1 inhib -3.
COc1ccc(N(CC(=O)Nc2nc3ccc(C)cc3s2)S(=O)(=O)c2c(C)nn(C)c2C)cc1 was read as T cruzi repl 6, Lmaj promast 66*, HSF1 activator -3, Hsp70 act 0 and HSF1 inhib 3.
Screening O=C(N/C(=C/c1ccc([N+](=O)[O-])cc1)C(=O)N1CCCC1)c1ccccc1 returned T cruzi repl -6, HSF1 activator 0 and HSF1 inhib -1.
Screening Cc1cccc(-n2c(C)cc(/C=C3\C(=N)N4N=C(CC(C)C)SC4=NC3=O)c2C)c1 returned T cruzi repl 0, Lmaj promast 59*, HSF1 activator 18, Hsp70 act 0 and HSF1 inhib -1.
`Cc1cccc(/C=N/NC(=O)c2cc(-c3cccnc3)nc3c2c(C)nn3-c2ccccc2)c1` gave T cruzi repl 27, Lmaj promast 62*, HSF1 activator 4, Hsp70 act 0 and HSF1 inhib -7.
For COc1ccc(COc2cc(-c3cccc(OC)c3)nc3ccc(NC(=O)c4ccc(C)cc4)cc23)cc1 the results were T cruzi repl 23, Lmaj promast 32, HSF1 activator -25, Hsp70 act 0 and HSF1 inhib -29.
For Cc1cccc(CN(CC(=O)N/N=C/c2cccs2)S(=O)(=O)c2ccc(Cl)cc2)c1 the results were T cruzi repl 28, Lmaj promast 93*, HSF1 activator 11, Hsp70 act 0 and HSF1 inhib 8.
Screening Clc1ccccc1OCCN1CCC(Cc2ccccc2)CC1 returned T cruzi repl 29, Lmaj promast 90*, HSF1 activator -3, Hsp70 act 0 and HSF1 inhib -2.
